# Measurements published in ChEMBL document CHEMBL5724801, “EUbOPEN Chemogenomics Library - Multiplex” (2024).
# Several values for one entry are separate records, joined by “and”; a condition that tells them apart may be missing. Equal values may be shown once.
# Test system: Fibroblast
# Test: Multiplex assay against human fibroblast
# Format: toxicity, cell-based
# Method in brief: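 Compound was added to live cells that had been stained at seeding with Hoechst33342, BioTracker Green Microtubule Cytoskeleton Dye, MitoTracker Red and Annexin V Alexa Fluor 680, and imaging followed on a CQ1 microscope at 37°C and 5% CO2. CellPathfinder machine-learning gating divided cells into Hoechst high-intensity objects or normal cells, normal cells into healthy, pyknosed or fragmented nuclei, and pyknosed cells into mitotic or apoptotic. Tubulin, mitochondrial-mass and membrane-permeability phenotypes are per cents of healthy-nucleus cells.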
# [1] = 12 h, 1 µM, compound concentration 1 uM
# [2] = 12 h, 10 µM, compound concentration 10 uM
# [3] = 24 h, 1 µM, compound concentration 1 uM
# [4] = 24 h, 10 µM, compound concentration 10 uM
# [5] = 48 h, 1 µM, compound concentration 1 uM
# [6] = 48 h, 10 µM, compound concentration 10 uM
smiles,measurement,setting,value
CC(C)(O)c1cnc(N2C[C@@]3(CCC[C@](C)(Cn4cnc5ccc(C#N)cc54)C3)OC2=O)cn1 [GSK2798745],Population Apoptotic (%),[1],7.14% and 16.22%
same,Population Fragmented Nuclei (%),[1],12.71% and 8%
same,Population Healthy Nuclei (%),[1],63.56% and 75.56%
same,Population Hoechst High Intensity Objects (%),[1],0%
same,Population Membrane Permeable-Phenotype (%),[1],4% and 4.12%
same,Population Mitochondria Different-Phenotype (%),[1],13.33% and 10.59%
same,Population Mitotic Cells (%),[1],92.86% and 83.78%
same,Population Normal (%),[1],100%
same,Population Pyknosed Nuclei (%),[1],23.73% and 16.44%
same,Population Tubulin-Different-Phenotype (%),[1],16% and 20%
same,Total Cell Count,[1],118 and 225
same,Population Apoptotic (%),[2],11.76% and 21.62%
same,Population Fragmented Nuclei (%),[2],16.26% and 5.53%
same,Population Healthy Nuclei (%),[2],50.25% and 77.42%
same,Population Hoechst High Intensity Objects (%),[2],0%
same,Population Membrane Permeable-Phenotype (%),[2],14.71% and 12.5%
same,Population Mitochondria Different-Phenotype (%),[2],18.63% and 22.62%
same,Population Mitotic Cells (%),[2],88.24% and 78.38%
same,Population Normal (%),[2],100%
same,Population Pyknosed Nuclei (%),[2],33.5% and 17.05%
same,Population Tubulin-Different-Phenotype (%),[2],52.94% and 55.95%
same,Total Cell Count,[2],203 and 217
same,Population Apoptotic (%),[3],9.09% and 21.05%
same,Population Fragmented Nuclei (%),[3],14.29% and 4.76%
same,Population Healthy Nuclei (%),[3],65.22% and 87.01%
same,Population Hoechst High Intensity Objects (%),[3],0%
same,Population Membrane Permeable-Phenotype (%),[3],1.9% and 5.97%
same,Population Mitochondria Different-Phenotype (%),[3],4.76% and 5.97%
same,Population Mitotic Cells (%),[3],90.91% and 78.95%
same,Population Normal (%),[3],100%
same,Population Pyknosed Nuclei (%),[3],20.5% and 8.23%
same,Population Tubulin-Different-Phenotype (%),[3],16.19% and 21.89%
same,Total Cell Count,[3],161 and 231
same,Population Apoptotic (%),[4],11.11% and 25.81%
same,Population Fragmented Nuclei (%),[4],15.38% and 6.88%
same,Population Healthy Nuclei (%),[4],68.33% and 78.9%
same,Population Hoechst High Intensity Objects (%),[4],0%
same,Population Membrane Permeable-Phenotype (%),[4],9.93% and 5.81%
same,Population Mitochondria Different-Phenotype (%),[4],12.58% and 22.09%
same,Population Mitotic Cells (%),[4],88.89% and 74.19%
same,Population Normal (%),[4],100%
same,Population Pyknosed Nuclei (%),[4],16.29% and 14.22%
same,Population Tubulin-Different-Phenotype (%),[4],52.32% and 62.21%
same,Total Cell Count,[4],221 and 218
same,Population Fragmented Nuclei (%),[5],10.86% and 4.58%
same,Population Healthy Nuclei (%),[5],82.29% and 90.83%
same,Population Hoechst High Intensity Objects (%),[5],0%
same,Population Membrane Permeable-Phenotype (%),[5],0% and 4.13%
same,Population Mitotic Cells (%),[5],91.67% and 63.64%
same,Population Normal (%),[5],100%
same,Population Pyknosed Nuclei (%),[5],6.86% and 4.58%
same,Population Tubulin-Different-Phenotype (%),[5],12.5% and 17.89%
same,Total Cell Count,[5],175 and 240
same,Population Apoptotic (%),[6],14.29% and 42.11%
same,Population Fragmented Nuclei (%),[6],11.06% and 7.96%
same,Population Healthy Nuclei (%),[6],78.85% and 83.63%
same,Population Hoechst High Intensity Objects (%),[6],0%
same,Population Membrane Permeable-Phenotype (%),[6],4.27% and 11.64%
same,Population Mitochondria Different-Phenotype (%),[6],21.95% and 10.05%
same,Population Mitotic Cells (%),[6],85.71% and 57.89%
same,Population Normal (%),[6],100%
same,Population Pyknosed Nuclei (%),[6],10.1% and 8.41%
same,Population Tubulin-Different-Phenotype (%),[6],44.51% and 59.79%
same,Total Cell Count,[6],208 and 226
COc1cc2nc(N3CCN(C(=O)COc4c(OC)cccc4C(C)C)CC3)nc(N)c2cc1OC.Cl.Cl,Population Apoptotic (%),[1],50% and 36%
same,Population Fragmented Nuclei (%),[1],17% and 39%
same,Population Healthy Nuclei (%),[1],51% and 42%
same,Population Hoechst High Intensity Objects (%),[1],4% and 9%
same,Population Membrane Permeable-Phenotype (%),[1],3% and 5%
same,Population Mitochondria Different-Phenotype (%),[1],6% and 7%
same,Population Mitotic Cells (%),[1],50% and 63%
same,Population Normal (%),[1],95% and 90%
same,Population Pyknosed Nuclei (%),[1],30% and 18%
same,Population Tubulin-Different-Phenotype (%),[1],40% and 43%
same,Total Cell Count,[1],123 and 182
same,Population Apoptotic (%),[2],33% and 29%
same,Population Fragmented Nuclei (%),[2],13% and 22%
same,Population Healthy Nuclei (%),[2],47% and 46%
same,Population Hoechst High Intensity Objects (%),[2],20% and 10%
same,Population Membrane Permeable-Phenotype (%),[2],0% and 4%
same,Population Mitochondria Different-Phenotype (%),[2],15% and 8%
same,Population Mitotic Cells (%),[2],66% and 70%
same,Population Normal (%),[2],79% and 89%
same,Population Pyknosed Nuclei (%),[2],38% and 30%
same,Population Tubulin-Different-Phenotype (%),[2],63% and 56%
same,Total Cell Count,[2],346 and 283
same,Population Apoptotic (%),[3],68% and 57%
same,Population Fragmented Nuclei (%),[3],23% and 40%
same,Population Healthy Nuclei (%),[3],58% and 42%
same,Population Hoechst High Intensity Objects (%),[3],3% and 11%
same,Population Membrane Permeable-Phenotype (%),[3],1% and 5%
same,Population Mitochondria Different-Phenotype (%),[3],9% and 11%
same,Population Mitotic Cells (%),[3],31% and 42%
same,Population Normal (%),[3],96% and 88%
same,Population Pyknosed Nuclei (%),[3],17%
same,Population Tubulin-Different-Phenotype (%),[3],39% and 50%
same,Total Cell Count,[3],128 and 180
same,Population Apoptotic (%),[4],40% and 33%
same,Population Fragmented Nuclei (%),[4],13% and 25%
same,Population Healthy Nuclei (%),[4],45% and 40%
same,Population Hoechst High Intensity Objects (%),[4],39% and 23%
same,Population Membrane Permeable-Phenotype (%),[4],0% and 4%
same,Population Mitotic Cells (%),[4],60% and 66%
same,Population Normal (%),[4],60% and 76%
same,Population Pyknosed Nuclei (%),[4],41% and 34%
same,Population Tubulin-Different-Phenotype (%),[4],38% and 47%
same,Total Cell Count,[4],344 and 273
same,Population Apoptotic (%),[5],65% and 42%
same,Population Fragmented Nuclei (%),[5],31% and 45%
same,Population Healthy Nuclei (%),[5],51% and 43%
same,Population Hoechst High Intensity Objects (%),[5],4% and 10%
same,Population Membrane Permeable-Phenotype (%),[5],0% and 8%
same,Population Mitochondria Different-Phenotype (%),[5],11% and 10%
same,Population Mitotic Cells (%),[5],35% and 57%
same,Population Normal (%),[5],96% and 89%
same,Population Pyknosed Nuclei (%),[5],16% and 11%
same,Population Tubulin-Different-Phenotype (%),[5],30% and 57%
same,Total Cell Count,[5],125 and 193
same,Population Apoptotic (%),[6],45% and 30%
same,Population Fragmented Nuclei (%),[6],12% and 33%
same,Population Healthy Nuclei (%),[6],45% and 33%
same,Population Hoechst High Intensity Objects (%),[6],52% and 31%
same,Population Membrane Permeable-Phenotype (%),[6],2% and 9%
same,Population Mitochondria Different-Phenotype (%),[6],10% and 0%
same,Population Mitotic Cells (%),[6],54% and 69%
same,Population Normal (%),[6],47% and 68%
same,Population Pyknosed Nuclei (%),[6],42% and 33%
same,Population Tubulin-Different-Phenotype (%),[6],42% and 43%
same,Total Cell Count,[6],358 and 311
COc1cccc2c1c(NS(=O)(=O)c1ccc(Cl)s1)nn2Cc1cccc(CNC(=O)C(C)(C)O)c1,Population Apoptotic (%),[1],43% and 33%
same,Population Fragmented Nuclei (%),[1],16% and 26%
same,Population Healthy Nuclei (%),[1],66% and 54%
same,Population Hoechst High Intensity Objects (%),[1],0%
same,Population Membrane Permeable-Phenotype (%),[1],1% and 4%
same,Population Mitochondria Different-Phenotype (%),[1],2% and 1%
same,Population Mitotic Cells (%),[1],56% and 66%
same,Population Normal (%),[1],99% and 100%
same,Population Pyknosed Nuclei (%),[1],17% and 18%
same,Population Tubulin-Different-Phenotype (%),[1],27% and 18%
same,Total Cell Count,[1],134 and 112
same,Population Apoptotic (%),[2],42% and 41%
same,Population Fragmented Nuclei (%),[2],13% and 24%
same,Population Healthy Nuclei (%),[2],72% and 55%
same,Population Hoechst High Intensity Objects (%),[2],2% and 7%
same,Population Membrane Permeable-Phenotype (%),[2],1% and 7%
same,Population Mitochondria Different-Phenotype (%),[2],11% and 4%
same,Population Mitotic Cells (%),[2],57% and 58%
same,Population Normal (%),[2],97% and 92%
same,Population Pyknosed Nuclei (%),[2],13% and 19%
same,Population Tubulin-Different-Phenotype (%),[2],37% and 55%
same,Total Cell Count,[2],211 and 174
same,Population Apoptotic (%),[3],55% and 50%
same,Population Fragmented Nuclei (%),[3],19% and 28%
same,Population Healthy Nuclei (%),[3],68% and 49%
same,Population Hoechst High Intensity Objects (%),[3],2% and 1%
same,Population Membrane Permeable-Phenotype (%),[3],2% and 7%
same,Population Mitochondria Different-Phenotype (%),[3],3% and 5%
same,Population Mitotic Cells (%),[3],44% and 50%
same,Population Normal (%),[3],97% and 98%
same,Population Pyknosed Nuclei (%),[3],12% and 22%
same,Population Tubulin-Different-Phenotype (%),[3],28% and 35%
same,Total Cell Count,[3],144 and 110
same,Population Apoptotic (%),[4],48% and 50%
same,Population Fragmented Nuclei (%),[4],11% and 22%
same,Population Healthy Nuclei (%),[4],74% and 55%
same,Population Hoechst High Intensity Objects (%),[4],2% and 8%
same,Population Membrane Permeable-Phenotype (%),[4],1% and 6%
same,Population Mitochondria Different-Phenotype (%),[4],7% and 2%
same,Population Mitotic Cells (%),[4],52% and 50%
same,Population Normal (%),[4],97% and 92%
same,Population Pyknosed Nuclei (%),[4],13% and 22%
same,Population Tubulin-Different-Phenotype (%),[4],30% and 48%
same,Total Cell Count,[4],190 and 175
same,Population Apoptotic (%),[5],62% and 75%
same,Population Fragmented Nuclei (%),[5],21% and 26%
same,Population Healthy Nuclei (%),[5],66% and 60%
same,Population Hoechst High Intensity Objects (%),[5],5% and 2%
same,Population Membrane Permeable-Phenotype (%),[5],1% and 8%
same,Population Mitochondria Different-Phenotype (%),[5],5% and 3%
same,Population Mitotic Cells (%),[5],37% and 25%
same,Population Normal (%),[5],94% and 97%
same,Population Pyknosed Nuclei (%),[5],12%
same,Population Tubulin-Different-Phenotype (%),[5],30% and 55%
same,Total Cell Count,[5],135 and 99
same,Population Apoptotic (%),[6],63% and 51%
same,Population Fragmented Nuclei (%),[6],13% and 33%
same,Population Healthy Nuclei (%),[6],73% and 49%
same,Population Hoechst High Intensity Objects (%),[6],5% and 6%
same,Population Membrane Permeable-Phenotype (%),[6],3%
same,Population Mitochondria Different-Phenotype (%),[6],10% and 4%
same,Population Mitotic Cells (%),[6],36% and 48%
same,Population Normal (%),[6],94% and 93%
same,Population Pyknosed Nuclei (%),[6],12% and 17%
same,Population Tubulin-Different-Phenotype (%),[6],40% and 43%
same,Total Cell Count,[6],187
